Test results taken from ChEMBL document CHEMBL1949633, “Novel morpholine ketone analogs as potent histamine H3 receptor inverse agonists with wake activity” (Bioorg Med Chem Lett, 2012).
Calls of active or inactive are those of the source. The calls are words filed in the database; no cut-off is given here.

Tests used:
Histamine H3 receptor [1] = target: Histamine H3 receptor (Homo sapiens, UniProt Q9Y5N1); experiment: Displacement of [3H]NAMH from human histamine H3 receptor
Histamine H3 receptor [2] = target: Histamine H3 receptor (Rattus norvegicus, UniProt Q9QYN8); experiment: Displacement of [3H]NAMH from rat histamine H3 receptor
Chain of Histamine H3 receptor (Rattus norvegicus, UniProt Q9QYN8) (Q9QYN8 whole entry): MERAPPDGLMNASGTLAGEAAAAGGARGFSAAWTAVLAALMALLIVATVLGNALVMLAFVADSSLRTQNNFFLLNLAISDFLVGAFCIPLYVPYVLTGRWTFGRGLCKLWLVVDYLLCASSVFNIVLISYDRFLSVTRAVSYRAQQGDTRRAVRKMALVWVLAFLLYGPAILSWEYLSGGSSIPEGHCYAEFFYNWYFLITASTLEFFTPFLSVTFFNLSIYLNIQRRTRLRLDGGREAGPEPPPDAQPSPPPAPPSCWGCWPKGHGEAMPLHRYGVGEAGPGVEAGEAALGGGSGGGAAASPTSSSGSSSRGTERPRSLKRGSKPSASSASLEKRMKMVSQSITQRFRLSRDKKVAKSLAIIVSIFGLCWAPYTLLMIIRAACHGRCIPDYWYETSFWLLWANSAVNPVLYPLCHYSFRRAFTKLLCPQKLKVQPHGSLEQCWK
Method in brief: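 Radioligand binding with [3H]NAMH in membranes from cells transfected with human or rat H3 receptor. Ki values averaged from at least two determinations; assay-to-assay variation typically within 2.5-fold.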

[3] = Half life in mouse liver microsomes; assay type: ADME, Microsome
[4] = Half life in human liver microsomes; assay type: ADME, Microsome
[5] = Half life in dog liver microsomes; assay type: ADME, Canis lupus familiaris, Microsome
[6] = Half life in rat liver microsomes; assay type: ADME, Microsome
[7] = Drug uptake in rat brain at 10 mg/kg, ip measured after 1 hr; assay type: ADME, organism-based; set-up: dose 10 mg/kg, route intraperitoneal; conditions: read-out: Drug uptake
Method in brief: (§1)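 Male-unspecified rats dosed 10 mg/kg ip in 0.5% methylcellulose, 0.2% Tween 80 in water; brain concentration (ng/g) measured at 1, 4, 6 and 24 h post dose. Brain-to-plasma ratio taken at 1 h.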

[8] = Drug uptake in rat brain at 10 mg/kg, ip measured after 4 hrs; assay type: ADME, organism-based; set-up: dose 10 mg/kg, route intraperitoneal; conditions: read-out: Drug uptake; method in brief: as §1
[9] = Drug uptake in rat brain at 10 mg/kg, ip measured after 6 hrs; assay type: ADME, organism-based; set-up: dose 10 mg/kg, route intraperitoneal; conditions: read-out: Drug uptake; method in brief: as §1
Brain = experiment: Drug uptake in rat brain at 10 mg/kg, ip measured after 24 hrs; assay type: ADME, organism-based; set-up: dose 10 mg/kg, route intraperitoneal; conditions: in vivo; method in brief: as §1
Cytochrome P450 2D6 = Cytochrome P450 2D6 (Homo sapiens, UniProt P10635); experiment: Inhibition of CYP2D6; assay type: ADME
Chain of Cytochrome P450 2D6 (P10635 whole entry): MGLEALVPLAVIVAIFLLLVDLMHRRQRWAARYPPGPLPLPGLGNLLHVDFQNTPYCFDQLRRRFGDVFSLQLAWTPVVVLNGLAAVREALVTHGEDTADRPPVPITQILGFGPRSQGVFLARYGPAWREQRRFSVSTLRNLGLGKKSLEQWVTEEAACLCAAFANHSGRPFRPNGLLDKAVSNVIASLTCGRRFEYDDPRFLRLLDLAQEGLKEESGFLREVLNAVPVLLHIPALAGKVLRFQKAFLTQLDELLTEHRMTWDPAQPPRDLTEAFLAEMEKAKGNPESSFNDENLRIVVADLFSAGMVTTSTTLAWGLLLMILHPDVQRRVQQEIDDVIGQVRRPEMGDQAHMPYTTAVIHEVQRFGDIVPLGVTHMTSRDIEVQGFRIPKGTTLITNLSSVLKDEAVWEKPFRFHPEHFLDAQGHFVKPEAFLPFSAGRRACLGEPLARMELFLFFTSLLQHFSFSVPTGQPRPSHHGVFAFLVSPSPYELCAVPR

Rattus norvegicus [10] = experiment: Effect on sleep-awake cycle in ip dosed EEG/EMG Sprague-Dawley rat model assessed as wake promotion after 4 hrs; assay type: functional, organism-based
Rattus norvegicus [11] = experiment: Effect on sleep-awake cycle in EEG/EMG Sprague-Dawley rat model assessed as wake promotion at 60 mg/kg, ip after 4 hrs relative to control; assay type: functional; conditions: route intraperitoneal
Method in brief: (§2)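 Male Sprague Dawley rats were surgically implanted for chronic EEG and EMG recording and dosed ip at 10, 30 or 60 mg/kg or with vehicle. Line 2 is read as cumulative time awake over 4 h post-dose (4 h AUC), or percent time awake. Line 1 is theta-range EEG power (~6–9 Hz, FFT amplitude) at 1 h. n = 7-8/group; Dunnett's test versus vehicle.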

Rattus norvegicus [12] = experiment: Effect on sleep-awake cycle in EEG/EMG Sprague-Dawley rat model assessed as increase in rapid eye movement sleep at 30 mg/kg, ip after 4 hrs; assay type: functional, organism-based; set-up: dose 30 mg/kg
Rattus norvegicus [13] = experiment: Effect on sleep-awake cycle in ip dosed EEG/EMG Sprague-Dawley rat model assessed as wake promotion time at 30 mg/kg, ip (reference value: 101 +/- 7 mins); assay type: functional; conditions: route intraperitoneal
Rattus norvegicus [14] = experiment: Effect on sleep-awake cycle in ip dosed EEG/EMG Sprague-Dawley rat model assessed as wake promotion time at 60 mg/kg, ip (reference value: 101 +/- 7 mins); assay type: functional; conditions: route intraperitoneal
Cytochrome P450 2C9 = Cytochrome P450 2C9 (Homo sapiens, UniProt P11712); experiment: Inhibition of CYP2C9; assay type: ADME
Chain of Cytochrome P450 2C9 (P11712 whole entry): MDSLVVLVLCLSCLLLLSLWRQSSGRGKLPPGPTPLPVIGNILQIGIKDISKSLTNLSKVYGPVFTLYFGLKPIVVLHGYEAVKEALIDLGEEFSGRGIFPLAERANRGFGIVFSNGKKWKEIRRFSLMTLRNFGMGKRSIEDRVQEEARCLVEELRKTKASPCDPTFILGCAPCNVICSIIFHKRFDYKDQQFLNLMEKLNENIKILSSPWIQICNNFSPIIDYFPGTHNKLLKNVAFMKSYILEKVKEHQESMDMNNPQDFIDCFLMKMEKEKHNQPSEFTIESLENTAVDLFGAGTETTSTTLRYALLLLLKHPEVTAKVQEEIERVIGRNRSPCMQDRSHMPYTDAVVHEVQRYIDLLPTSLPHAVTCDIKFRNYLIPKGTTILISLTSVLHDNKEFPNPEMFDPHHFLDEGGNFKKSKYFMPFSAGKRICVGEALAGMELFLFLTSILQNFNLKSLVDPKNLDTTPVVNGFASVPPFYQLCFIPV

Rattus norvegicus [15] = experiment: Effect on sleep-awake cycle in EEG/EMG Sprague-Dawley rat model assessed as sleep rebound at 10 to 60 mg/kg, ip up to 22 hrs; assay type: functional, organism-based
Cytochrome P450 1A2 = target: T1, Cytochrome P450 1A2 (Homo sapiens, UniProt P05177); experiment: Inhibition of CYP1A2; assay type: ADME
T1 sequence (P05177 whole entry): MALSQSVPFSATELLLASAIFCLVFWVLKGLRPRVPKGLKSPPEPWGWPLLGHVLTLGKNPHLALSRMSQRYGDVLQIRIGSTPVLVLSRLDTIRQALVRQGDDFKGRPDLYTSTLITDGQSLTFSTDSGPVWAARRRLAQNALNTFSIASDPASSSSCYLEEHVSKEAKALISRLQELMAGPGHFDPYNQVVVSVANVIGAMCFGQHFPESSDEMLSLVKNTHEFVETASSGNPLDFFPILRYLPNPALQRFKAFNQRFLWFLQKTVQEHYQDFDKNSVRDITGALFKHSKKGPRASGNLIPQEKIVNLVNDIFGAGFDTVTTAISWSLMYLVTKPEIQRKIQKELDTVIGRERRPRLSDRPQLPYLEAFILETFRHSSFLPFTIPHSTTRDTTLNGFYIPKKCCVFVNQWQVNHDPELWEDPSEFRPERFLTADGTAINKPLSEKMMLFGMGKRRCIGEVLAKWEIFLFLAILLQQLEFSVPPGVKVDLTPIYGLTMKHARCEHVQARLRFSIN

Rattus norvegicus [16] = experiment: Effect on sleep-awake cycle in EEG/EMG Sprague-Dawley rat model assessed as increase in rapid eye movement sleep at 60 mg/kg, ip after 4 hrs; assay type: functional, organism-based; set-up: dose 60 mg/kg
[17] = target: Sigma non-opioid intracellular receptor 1 (Homo sapiens) (UniProt Q99720); experiment: Inhibition of human sigma 1 receptor at 10 uM
Chain of Sigma non-opioid intracellular receptor 1 (Homo sapiens) (Q99720 whole entry): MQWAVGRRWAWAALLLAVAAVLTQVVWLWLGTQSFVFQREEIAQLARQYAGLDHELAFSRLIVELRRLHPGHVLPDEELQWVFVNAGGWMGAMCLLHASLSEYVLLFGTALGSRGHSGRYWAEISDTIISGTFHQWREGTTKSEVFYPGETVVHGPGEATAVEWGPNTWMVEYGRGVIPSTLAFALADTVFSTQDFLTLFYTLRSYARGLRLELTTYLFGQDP
Method in brief: (§3)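 Selectivity panel of 70 GPCRs, ion channels and enzymes run by a contract screening service; percent inhibition at 10 µM test concentration.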

Rattus norvegicus [18] = experiment: Effect on sleep-awake cycle in EEG/EMG Sprague-Dawley rat model assessed as increase in slow-wave sleep at 30 mg/kg, ip after 4 hrs; assay type: functional, organism-based; set-up: dose 30 mg/kg
Rattus norvegicus [19] = experiment: Effect on sleep-awake cycle in EEG/EMG Sprague-Dawley rat model assessed as wake promotion at 60 mg/kg, ip after 4 hrs; assay type: functional; conditions: route intraperitoneal
[20] = Ratio of drug uptake in rat brain to plasma at 10 mg/kg, ip measured after 1 hr; assay type: ADME, organism-based; set-up: dose 10 mg/kg, route intraperitoneal; conditions: read-out: BPR; method in brief: as §1
[21] = target: Nischarin (Rattus norvegicus) (UniProt Q4G017); experiment: Inhibition of rat imidazoline I2 receptor at 10 uM; method in brief: as §3
Chain of Nischarin (Rattus norvegicus) (Q4G017 whole entry): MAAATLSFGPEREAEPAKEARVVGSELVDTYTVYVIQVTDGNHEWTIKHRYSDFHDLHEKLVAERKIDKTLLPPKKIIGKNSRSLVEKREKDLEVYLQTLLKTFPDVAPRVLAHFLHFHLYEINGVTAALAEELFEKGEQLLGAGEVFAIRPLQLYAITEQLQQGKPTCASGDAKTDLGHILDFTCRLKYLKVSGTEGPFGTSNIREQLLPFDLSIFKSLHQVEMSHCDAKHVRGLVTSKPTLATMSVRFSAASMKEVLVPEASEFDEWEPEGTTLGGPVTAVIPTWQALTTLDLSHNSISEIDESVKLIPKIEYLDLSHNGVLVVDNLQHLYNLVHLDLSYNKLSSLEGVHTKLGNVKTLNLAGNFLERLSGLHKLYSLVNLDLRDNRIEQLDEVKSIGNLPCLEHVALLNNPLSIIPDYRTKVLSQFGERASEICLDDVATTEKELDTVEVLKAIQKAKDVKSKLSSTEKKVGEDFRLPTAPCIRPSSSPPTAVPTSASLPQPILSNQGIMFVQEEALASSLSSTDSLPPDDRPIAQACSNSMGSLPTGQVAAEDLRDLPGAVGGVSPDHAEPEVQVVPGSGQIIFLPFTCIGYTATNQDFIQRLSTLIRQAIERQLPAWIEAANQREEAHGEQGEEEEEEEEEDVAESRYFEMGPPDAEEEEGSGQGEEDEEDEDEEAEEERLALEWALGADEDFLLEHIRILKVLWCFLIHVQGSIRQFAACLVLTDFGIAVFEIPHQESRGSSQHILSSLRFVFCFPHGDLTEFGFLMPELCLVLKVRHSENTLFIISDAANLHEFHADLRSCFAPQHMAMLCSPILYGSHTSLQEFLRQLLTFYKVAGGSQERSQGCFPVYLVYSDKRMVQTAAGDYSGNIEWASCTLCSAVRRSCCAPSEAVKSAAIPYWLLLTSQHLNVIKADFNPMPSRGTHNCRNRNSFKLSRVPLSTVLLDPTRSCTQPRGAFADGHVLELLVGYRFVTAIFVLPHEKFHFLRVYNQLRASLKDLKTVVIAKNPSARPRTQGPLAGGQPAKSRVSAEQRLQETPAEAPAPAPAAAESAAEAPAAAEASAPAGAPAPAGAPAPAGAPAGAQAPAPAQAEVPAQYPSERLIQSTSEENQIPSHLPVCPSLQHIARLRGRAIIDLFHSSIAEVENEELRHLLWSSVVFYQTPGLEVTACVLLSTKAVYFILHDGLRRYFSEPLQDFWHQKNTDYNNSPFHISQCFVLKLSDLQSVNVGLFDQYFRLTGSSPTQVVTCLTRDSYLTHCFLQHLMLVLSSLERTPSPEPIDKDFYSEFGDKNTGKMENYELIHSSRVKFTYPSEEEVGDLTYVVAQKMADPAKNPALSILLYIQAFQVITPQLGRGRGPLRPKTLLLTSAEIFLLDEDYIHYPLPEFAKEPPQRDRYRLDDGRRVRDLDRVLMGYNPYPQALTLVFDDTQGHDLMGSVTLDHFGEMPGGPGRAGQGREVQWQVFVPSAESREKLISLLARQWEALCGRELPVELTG

Cytochrome P450 3A4 = Cytochrome P450 3A4 (Homo sapiens, UniProt P08684); experiment: Inhibition of CYP3A4; assay type: ADME
Chain of Cytochrome P450 3A4 (P08684 whole entry): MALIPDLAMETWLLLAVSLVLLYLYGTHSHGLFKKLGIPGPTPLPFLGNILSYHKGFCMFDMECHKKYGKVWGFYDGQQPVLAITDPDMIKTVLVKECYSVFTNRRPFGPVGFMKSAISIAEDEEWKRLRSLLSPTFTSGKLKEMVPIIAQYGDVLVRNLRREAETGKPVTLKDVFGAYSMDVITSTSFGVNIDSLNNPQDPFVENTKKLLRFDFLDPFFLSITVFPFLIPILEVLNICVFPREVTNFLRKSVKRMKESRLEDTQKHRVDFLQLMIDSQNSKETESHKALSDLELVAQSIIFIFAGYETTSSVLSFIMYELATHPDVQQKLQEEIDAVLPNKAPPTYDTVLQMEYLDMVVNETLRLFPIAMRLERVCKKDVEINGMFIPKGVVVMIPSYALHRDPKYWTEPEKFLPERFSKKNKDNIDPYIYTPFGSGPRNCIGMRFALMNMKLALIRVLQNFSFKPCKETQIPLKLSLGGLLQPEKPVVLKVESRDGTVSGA

Rattus norvegicus [22] = experiment: Effect on sleep-awake cycle in EEG/EMG Sprague-Dawley rat model assessed as change in EEG theta frequency at 30 to 60 mg/kg, ip after 1 hr; assay type: functional, organism-based
[23] = Oral bioavailability in rat at 5 mg/kg; assay type: ADME, organism-based; conditions: in vivo
Method in brief: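 Rats received 5 mg/kg po in 50% Tween 80, 40% propylene carbonate and 10% propylene glycol. The iv comparison dose was formulated in 3% DMSO, 30% solutol and 67% phosphate-buffered saline.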

Rattus norvegicus [24] = experiment: Effect on sleep-awake cycle in EEG/EMG Sprague-Dawley rat model assessed as increase in slow-wave sleep at 60 mg/kg, ip after 4 hrs; assay type: functional, organism-based; set-up: dose 60 mg/kg
Rattus norvegicus [25] = experiment: AUC (0 to 6 hrs) in rat at 5 mg/kg, po; assay type: ADME, organism-based, Plasma; set-up: time < 6 hr, dose 5 mg/kg, route oral; conditions: in vivo
Rattus norvegicus [26] = experiment: Effect on sleep-awake cycle in ip dosed EEG/EMG Sprague-Dawley rat model assessed as wake promotion time at 10 mg/kg, ip (reference value: 101 +/- 7 mins); assay type: functional; conditions: route intraperitoneal
[27] = Aqueous solubility of the compound at pH 7.4; assay type: physicochemical; conditions: aqueous medium
Cytochrome P450 2C19 = Cytochrome P450 2C19 (Homo sapiens, UniProt P33261); experiment: Inhibition of CYP2C19; assay type: ADME
Chain of Cytochrome P450 2C19 (P33261 whole entry): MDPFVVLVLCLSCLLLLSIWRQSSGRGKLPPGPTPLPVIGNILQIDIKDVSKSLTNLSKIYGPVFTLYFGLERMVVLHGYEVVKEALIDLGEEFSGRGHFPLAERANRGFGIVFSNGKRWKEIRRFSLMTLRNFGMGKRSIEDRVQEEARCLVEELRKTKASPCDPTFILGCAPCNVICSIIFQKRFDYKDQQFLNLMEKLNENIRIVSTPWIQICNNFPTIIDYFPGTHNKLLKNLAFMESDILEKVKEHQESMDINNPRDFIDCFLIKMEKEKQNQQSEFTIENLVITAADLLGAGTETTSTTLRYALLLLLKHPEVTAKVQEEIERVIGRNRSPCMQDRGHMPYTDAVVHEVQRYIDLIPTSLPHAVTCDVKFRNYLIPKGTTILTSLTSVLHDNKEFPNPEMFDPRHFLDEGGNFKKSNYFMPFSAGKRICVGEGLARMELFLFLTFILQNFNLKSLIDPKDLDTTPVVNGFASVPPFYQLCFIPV

Rattus norvegicus [28] = experiment: Toxicity in EEG/EMG Sprague-Dawley rat model assessed as adverse EEG activity at 10 to 60 mg/kg, ip; assay type: organism-based; set-up: dose 10-60 mg/kg, route intraperitoneal; conditions: in vivo
Rattus norvegicus [29] = experiment: Effect on sleep-awake cycle in EEG/EMG Sprague-Dawley rat model assessed as increase in EEG theta range at 30 to 60 mg/kg, ip after 1 hr; assay type: functional; conditions: dose mg/kg 30-60; route intraperitoneal; method in brief: as §2

Chain of Histamine H3 receptor (Homo sapiens, UniProt Q9Y5N1) (Q9Y5N1 whole entry): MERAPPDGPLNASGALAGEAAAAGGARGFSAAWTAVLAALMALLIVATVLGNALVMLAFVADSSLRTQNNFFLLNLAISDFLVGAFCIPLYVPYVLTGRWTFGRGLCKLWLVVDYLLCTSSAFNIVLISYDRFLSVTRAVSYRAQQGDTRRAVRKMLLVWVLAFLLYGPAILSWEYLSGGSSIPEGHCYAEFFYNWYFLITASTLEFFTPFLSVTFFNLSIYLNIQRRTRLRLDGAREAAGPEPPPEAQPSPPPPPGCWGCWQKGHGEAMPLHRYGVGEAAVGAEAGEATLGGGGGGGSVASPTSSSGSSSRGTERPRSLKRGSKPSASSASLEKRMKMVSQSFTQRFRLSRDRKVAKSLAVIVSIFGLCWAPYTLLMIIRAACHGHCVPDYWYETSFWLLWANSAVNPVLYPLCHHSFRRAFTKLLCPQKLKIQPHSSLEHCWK

O=C(CN1CCOCC1)c1ccc(OCCCN2CCCC2)cc1
Ki (Histamine H3 receptor [1]): 106 nM | Ki (Histamine H3 receptor [2]): 594 nM

C[C@@H]1CN(CC(=O)c2ccc(OCCCN3CCC[C@H]3C)cc2)C[C@H](C)O1
Ki (Histamine H3 receptor [1]): 10 nM | Ki (Histamine H3 receptor [2]): 78 nM

C[C@@H]1CCCN1CCCOc1ccc(C(=O)C(C)(C)N2CCOCC2)cc1
half-life [3]: > 40 min | Ki (Histamine H3 receptor [1]): 9 nM | half-life [4]: 8 min | half-life [5]: 10 min | Ki (Histamine H3 receptor [2]): 33 nM | half-life [6]: 9 min

CC1CCCN1CCCOc1ccc(C(=O)CN2CCOCC2)cc1 (racemic)
concentration at 1 h [7]: 3930 ng/g | concentration at 4 h [8]: 1610 ng/g | concentration at 6 h [9]: 955 ng/g | Ki (Histamine H3 receptor [2]): 56 nM | Drug uptake (Brain): Not Active

Cc1cc(OCCCN2CCC[C@H]2C)ccc1C(=O)CN1CCOCC1
Ki (Histamine H3 receptor [1]): 19 nM | Ki (Histamine H3 receptor [2]): 244 nM

CC1(C)CCCN1CCCOc1ccc(C(=O)CN2CCOCC2)cc1
Ki (Histamine H3 receptor [1]): > 1000 nM | Ki (Histamine H3 receptor [2]): > 1000 nM

O=C(CN1CCOCC1)c1ccc(OCCCN2CCCCC2)cc1
Ki (Histamine H3 receptor [1]): 66 nM | Ki (Histamine H3 receptor [2]): 440 nM

C[C@@H]1CCCN1CCCOc1ccc(C(=O)CN2CCOCC2)cc1
IC50 (Cytochrome P450 2D6): > 30 µM | concentration at 1 h [7]: 3770 ng/g | Activity (Rattus norvegicus [10]): Dose-dependent effect | fold change (FC) (Rattus norvegicus [11]): 2.2 | Activity (Rattus norvegicus [12]): Active | Time (Rattus norvegicus [13]): 163 min | Time (Rattus norvegicus [14]): 222 min | IC50 (Cytochrome P450 2C9): > 30 µM | Activity (Rattus norvegicus [15]): inactive | IC50 (Cytochrome P450 1A2): > 30 µM | Activity (Rattus norvegicus [16]): Active | inhibition [17]: 78% | Activity (Rattus norvegicus [18]): Active | Activity (Rattus norvegicus [19]): 93% | Ki (Histamine H3 receptor [2]): 50 nM | Kp at 1 h [20]: 30.7 | inhibition [21]: 67% | IC50 (Cytochrome P450 3A4): > 30 µM | Activity (Rattus norvegicus [22]): inactive | bioavailability [23]: 14% | Activity (Rattus norvegicus [24]): Active | AUC (Rattus norvegicus [25]): 109 ng·h/mL | Time (Rattus norvegicus [26]): 118 min | solubility [27]: > 145 µg/mL | IC50 (Cytochrome P450 2C19): > 30 µM | Activity (Rattus norvegicus [28]): Non-toxic | fold change (FC) (Rattus norvegicus [29]): 2

C[C@H]1CCCN1CCCOc1ccc(C(=O)CN2CCOCC2)cc1
Ki (Histamine H3 receptor [2]): 885 nM

COC[C@@H]1CCCN1CCCOc1ccc(C(=O)CN2CCOCC2)cc1
Ki (Histamine H3 receptor [1]): > 3000 nM | Ki (Histamine H3 receptor [2]): > 3000 nM

O=C(CN1CCCCC1)c1ccc(OCCCN2CCCC2)cc1
Ki (Histamine H3 receptor [1]): 32 nM | Ki (Histamine H3 receptor [2]): 174 nM

COC[C@H]1CCCN1CCCOc1ccc(C(=O)CN2CCOCC2)cc1
Ki (Histamine H3 receptor [1]): 1170 nM | Ki (Histamine H3 receptor [2]): > 3000 nM

CC(C(=O)c1ccc(OCCCN2CCC[C@H]2C)cc1)N1CCOCC1 (stereo partly specified)
half-life [3]: > 40 min | Ki (Histamine H3 receptor [1]): 8 nM | half-life [4]: > 40 min | half-life [5]: > 40 min | Ki (Histamine H3 receptor [2]): 105 nM | half-life [6]: > 40 min
